This note sets out measurements from ChEMBL document CHEMBL3046935, “Bioassay-directed isolation and identification of phytotoxic and fungitoxic acetylenes from Conyza canadensis” (J Agric Food Chem, 2012).

For orientation: IC50 means the concentration at which inhibition is half-maximal. Read a low IC50 as greater potency.

Molecules are shown by their SMILES. Activity calls are given as the source filed them. The calls are words filed in the database; no cut-off is given here.

One data set deals with Agrostis stolonifera. Nature of the data set: Phytotoxicity against Agrostis stolonifera seeds assessed as inhibition of germination of seeds at 1 mg/mL after 7 days. It counts as organism-based. Particulars: in vivo, 168 h. Summed up: (§1)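 Seeds (5 mg lettuce or 10 mg bentgrass) were placed on filter paper in 24-well plates with 250 μL of test solution per well (acetone 3% final). Solvent-only wells served as controls. Plates were sealed and kept at 26 °C under continuous light for 7 days. Germination was rated visually on a 0−5 scale against untreated controls (0 = no effect, 5 = no growth/germination), with experiments in duplicate.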

The test system of a further data set is Lactuca sativa. Nature of the data set: Phytotoxicity against […] dicot Lactuca sativa (lettuce) seeds assessed as inhibition of germination of seeds at 1 mg/mL after 7 days. Particulars: in vivo, 168 h. The data set is classed as organism-based. An outline of the steps:
as §1

The subject of data set [1] is Colletotrichum fragariae. Nature of the data set: Antifungal activity against Colletotrichum fragariae assessed as growth inhibition at 0.3 to 30 uM by Ninety-Six Well microbioassay. The data set is classed as functional, organism-based. Summed up: (§2)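 Fungi (the Colletotrichum isolates came from strawberry anthracnose lesions) were grown on PDA at 24 ± 2 °C under a 12 h photoperiod. They were tested in 96-well microtiter dose-response format at final concentrations of 0.3, 3.0 and 30.0 μM, in duplicate. Growth was read as absorbance at 620 nm at 0, 24, 48 and 72 h, with solvent controls.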

In data set [2] the test system is Colletotrichum acutatum. Nature of the data set: Antifungal activity against Colletotrichum acutatum assessed as growth inhibition at 0.3 to 30 uM by Ninety-Six Well microbioassay. It counts as functional, organism-based. An outline of the steps: as §2
Data set [3] has as its system Colletotrichum gloeosporioides. Nature of the data set: Antifungal activity against Colletotrichum gloeosporioides assessed as growth inhibition at 0.3 to 30 uM by Ninety-Six Well microbioassay. It counts as functional, organism-based. An outline of the steps: as §2
In data set [4] the test system is Colletotrichum fragariae. Kind of data set: Antifungal activity against Colletotrichum fragariae assessed as growth inhibition at 10 ug/spot by […]. The data set is classed as functional.
Data set [5] has as its system Colletotrichum acutatum. Nature of the data set: Antifungal activity against Colletotrichum acutatum assessed as growth inhibition at 10 ug/spot by […]. The data set is classed as functional.
The test system of data set [6] is Colletotrichum gloeosporioides. Nature of the data set: Antifungal activity against Colletotrichum gloeosporioides assessed as growth inhibition at 10 ug/spot by […]. The data set is classed as functional.
The next data set relates to Lemna aequinoctialis. Nature of the data set: Inhibition of growth of Lemna paucicostata.

Consider `C/C=C\C#CC#C/C=C\C(=O)OC` [(2Z,8Z)-MATRICARIA ACID METHYL ESTER], for which the Activity entry in the data set with Agrostis stolonifera and in the data set on Lactuca sativa was “Toxic” each time.

Regarding `CCCC#C/C=C1/C=CC(=O)O1` [(4Z)-LACHNOPHYLLUM LACTONE], the Activity result in the data set on Agrostis stolonifera and with Lactuca sativa was “Toxic” in each case. For the same compound, the outcome (with Colletotrichum fragariae [1]; in the data set with Colletotrichum acutatum [2]; in data set [3]) was Active. Moreover, the “diameter of the inhibition zone (DIZ)” value was 0.3 mm in the data set on Colletotrichum fragariae [4], 0.75 mm in the data set with Colletotrichum acutatum [5] and 0.58 mm in [6]. Moreover, in the data set on Lemna aequinoctialis, the IC50 came to 104 µM.

With `C/C=C\C#C/C=C1/C=CC(=O)O1` [(4Z,8Z)-MATRICARIA LACTONE], the Activity result in the data set with Agrostis stolonifera and in the data set on Lactuca sativa was “Toxic” throughout. The outcome (in the data set on Colletotrichum fragariae [1]; in the data set on Colletotrichum acutatum [2]; in data set [3]) was Active. Moreover, the “diameter of the inhibition zone (DIZ)” value with Colletotrichum fragariae [4] turned out to be 2.65 mm; with Colletotrichum acutatum [5], 0.7 mm; in data set [6], 0.98 mm. Further, in the data set on Lemna aequinoctialis, half-maximal inhibition (IC50) required 220 µM.
